Laboratory results taken from ChEMBL document CHEMBL1140016, “Arylpropanolamines: selective beta3 agonists arising from strategies to mitigate phase I metabolic transformations” (Bioorg Med Chem Lett, 2007).

Tests used:
[1] = target: T1, Beta-3 adrenergic receptor (Homo sapiens, UniProt P13945); experiment: Displacement of [125I]iodocyanopindolol from cloned human adrenergic beta-3 receptor expressed in CHO cells; assay type: cell-based
Target sequence in this assay (P13945 whole entry): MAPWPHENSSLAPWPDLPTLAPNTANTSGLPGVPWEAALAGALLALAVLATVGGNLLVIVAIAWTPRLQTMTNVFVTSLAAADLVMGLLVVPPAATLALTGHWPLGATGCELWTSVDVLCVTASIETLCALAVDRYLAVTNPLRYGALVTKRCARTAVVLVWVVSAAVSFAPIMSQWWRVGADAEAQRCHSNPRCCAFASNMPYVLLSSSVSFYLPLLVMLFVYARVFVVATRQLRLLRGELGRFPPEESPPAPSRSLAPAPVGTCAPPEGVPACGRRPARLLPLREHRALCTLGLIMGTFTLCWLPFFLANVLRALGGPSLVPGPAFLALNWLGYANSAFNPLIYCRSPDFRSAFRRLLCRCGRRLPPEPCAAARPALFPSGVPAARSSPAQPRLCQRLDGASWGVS

[2] = target: T1, Beta-3 adrenergic receptor; experiment: Intrinsic activity at human cloned adrenergic beta3 receptor expressed in CHO cells assessed as cAMP accumulation relative to isoproterenol; assay type: functional, cell-based
Target sequence in this assay (P13945 whole entry, looked up): as the sequence (P13945 whole entry) above

[3] = target: Beta-1 adrenergic receptor (Homo sapiens, UniProt P08588); experiment: Displacement of [125I]iodocyanopindolol from human cloned adrenergic beta-1 receptor expressed in CHO cells; assay type: cell-based
Sequence of Beta-1 adrenergic receptor (P08588 whole entry): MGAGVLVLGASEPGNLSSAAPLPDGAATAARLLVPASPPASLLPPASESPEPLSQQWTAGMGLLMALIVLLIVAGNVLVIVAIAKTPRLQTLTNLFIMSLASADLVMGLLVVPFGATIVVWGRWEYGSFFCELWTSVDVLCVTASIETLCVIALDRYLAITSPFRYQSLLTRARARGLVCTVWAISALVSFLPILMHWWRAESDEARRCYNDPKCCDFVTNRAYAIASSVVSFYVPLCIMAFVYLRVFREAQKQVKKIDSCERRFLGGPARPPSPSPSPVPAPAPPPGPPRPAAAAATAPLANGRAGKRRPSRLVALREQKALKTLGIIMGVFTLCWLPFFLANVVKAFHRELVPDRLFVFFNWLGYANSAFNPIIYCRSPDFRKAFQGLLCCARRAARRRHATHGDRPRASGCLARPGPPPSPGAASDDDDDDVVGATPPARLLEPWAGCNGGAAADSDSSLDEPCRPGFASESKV

[4] = target: Beta-1 adrenergic receptor (Cavia porcellus) (UniProt B0FL73); experiment: Intrinsic activity at adrenergic beta-1 receptor in spontaneously beating guinea pig atria assessed as acceleration in contraction relative to isoproterenol
Sequence of Beta-1 adrenergic receptor (Cavia porcellus) (B0FL73 1-467): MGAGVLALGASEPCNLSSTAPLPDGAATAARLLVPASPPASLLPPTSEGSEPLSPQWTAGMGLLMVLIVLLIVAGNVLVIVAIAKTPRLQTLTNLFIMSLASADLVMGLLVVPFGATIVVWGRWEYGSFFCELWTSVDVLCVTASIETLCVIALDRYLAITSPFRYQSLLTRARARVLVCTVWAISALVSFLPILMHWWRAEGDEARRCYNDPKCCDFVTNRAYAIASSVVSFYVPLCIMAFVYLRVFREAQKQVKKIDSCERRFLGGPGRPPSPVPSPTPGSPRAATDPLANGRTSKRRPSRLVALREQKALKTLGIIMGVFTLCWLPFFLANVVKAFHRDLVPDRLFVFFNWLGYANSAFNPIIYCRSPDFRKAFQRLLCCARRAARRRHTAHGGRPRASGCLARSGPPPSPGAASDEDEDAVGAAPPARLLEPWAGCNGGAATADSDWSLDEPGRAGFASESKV

[5] = target: Beta-2 adrenergic receptor (Homo sapiens, UniProt P07550); experiment: Displacement of [125I]iodocyanopindolol from human cloned adrenergic beta-2 receptor expressed in CHO cells; assay type: cell-based
Sequence of Beta-2 adrenergic receptor (P07550 whole entry): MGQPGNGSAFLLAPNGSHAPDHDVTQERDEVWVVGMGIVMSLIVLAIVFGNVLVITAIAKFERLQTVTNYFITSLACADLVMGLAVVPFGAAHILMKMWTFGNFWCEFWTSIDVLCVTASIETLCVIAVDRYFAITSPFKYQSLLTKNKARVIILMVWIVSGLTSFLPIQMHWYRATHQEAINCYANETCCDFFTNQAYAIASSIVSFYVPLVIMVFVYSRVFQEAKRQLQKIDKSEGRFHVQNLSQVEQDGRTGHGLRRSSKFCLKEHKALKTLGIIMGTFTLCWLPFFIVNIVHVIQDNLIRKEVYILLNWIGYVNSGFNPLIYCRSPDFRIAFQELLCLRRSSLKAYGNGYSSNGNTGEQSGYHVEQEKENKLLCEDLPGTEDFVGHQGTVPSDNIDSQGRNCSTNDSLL

African green monkey [6] = experiment: Effect on potassium levels in African green monkey serum at 0.1 mg/kg, iv; assay type: functional, Chlorocebus sabaeus; design: unit not given beside the values
Procedure, shortened: (§1)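 Single iv dose given to ketamine-sedated African green monkeys, either 0.1 or 0.5 mg/kg as the line states. Three read-outs were recorded after dosing: change in serum free fatty acids (β3 lipolysis), change in serum K+ (a decrease is β2-mediated) and change in heart rate (β1/β2 tachycardia). Changes were tested for significance at P < 0.05.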

African green monkey [7] = experiment: Effect on tachycardia in African green monkey assessed as change in heart rate at 0.1 mg/kg, iv; assay type: functional, Chlorocebus sabaeus; procedure, shortened: as §1
African green monkey [8] = experiment: Effect on lipolysis in iv dosed African green monkey; assay type: functional; conditions: Chlorocebus sabaeus
Procedure, shortened: (§2)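 Compounds were given iv to ketamine-sedated African green monkeys across a range of doses. Lipolysis ED50 (mg/kg) came from the rise in serum free fatty acids. Onset doses were the lowest doses giving a statistically significant rise in heart rate (β1) or fall in serum K+ (β2). Each margin is the onset dose divided by the lipolysis ED50.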

African green monkey [9] = experiment: Ratio of serum potassium concentration to ED50 for lipolysis in African green monkey; assay type: functional, Chlorocebus sabaeus; procedure, shortened: as §2
African green monkey [10] = experiment: Ratio of effect on tachycardia to ED50 for lipolysis in African green monkey; assay type: functional, Chlorocebus sabaeus; procedure, shortened: as §2
African green monkey [11] = experiment: Effect on African green monkey assessed as change in free fatty acid level at 0.1 mg/kg, iv; assay type: functional, Chlorocebus sabaeus; procedure, shortened: as §1
African green monkey [12] = experiment: Effect on free fatty acid level in African green monkey serum at 0.5 mg/kg, iv; assay type: functional, Chlorocebus sabaeus; procedure, shortened: as §1
African green monkey [13] = experiment: Effect on African green monkey serum assessed as potassium concentration at 0.5 mg/kg, iv; assay type: functional, Chlorocebus sabaeus; procedure, shortened: as §1
African green monkey [14] = experiment: Effect on tachycardia in African green monkey assessed as change in heart rate at 0.5 mg/kg, iv; assay type: functional, Chlorocebus sabaeus; procedure, shortened: as §1

Structure (SMILES)	Ki [1] [µM]	Intrinsic activity [2] [%]	Ki [3] [µM]	Intrinsic activity [4] [%]	Ki [5] [µM]	Activity (African green monkey [6])	Activity (African green monkey [7])	ED50 (African green monkey [8]) [µg/kg]	Ratio (African green monkey [9])	Ratio (African green monkey [10])	Activity (African green monkey [11])	Activity (African green monkey [12])	Activity (African green monkey [13])	Activity (African green monkey [14])
COc1ccc([C@@H](Cc2ccccc2)NC[C@@H](O)Cc2ccc(O)c(NS(C)(=O)=O)c2)cc1OC	0.006	86	2.6	60	0.066	-0.08	24	9	>55	3	1.06			
COc1ccc(C(NC[C@H](O)c2ccc(O)c(NS(C)(=O)=O)c2F)c2ccc(OC)cc2)cc1	1.7	24										0.39	-0.49	4
